Results: ChEMBL document CHEMBL5346889, “Discovery of 4-oxo-N-phenyl-1,4-dihydroquinoline-3-carboxamide derivatives as novel anti-inflammatory agents for the treatment of acute lung injury and sepsis” (Eur J Med Chem, 2023)
Active and inactive are the calls of the source. The rule behind the calls is not given here.

Legend:
[1] = test system: J774.A1; experiment: Antiinflammatory activity in LPS-induced mouse J774.A1 cells assessed as inhibition of LPS-induced TNF-alpha transcription preincubated for 0.5 hrs followed by LPS stimulation for 6 hrs by RT-qPCR method; format: functional, cell-based; conditions: dose 5-10 µM, time 6.5 hrs
Summary of the method: (§1)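 J774A.1 or THP-1 cells pretreated 0.5 h at 10 or 5 μM, then LPS 0.5 μg/mL for 6 h. TRIzol RNA; IL-6, TNF-α and IL-1β transcripts by RT-qPCR, normalized to β-actin and control; 3 independent experiments, mean ± SEM.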

[2] = test system: Mus musculus; experiment: Protection against LPS-induced C57/BL6 mouse acute lung injury model assessed as reduction in number of neutrophils in BALF at 20 mg/kg via oral gavage preincubated for 30 mins followed by LPS stimulation for 6 hrs; format: functional, organism-based; conditions: time 6.5 hrs
Summary of the method: (§2)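 Mice dosed 20 mg/kg by gavage (dexamethasone 20 mg/kg comparator), intratracheal LPS 5 mg/kg 30 min later, killed at 6 h. Right upper lobe fixed in paraformaldehyde, H&E; lung wet/dry ratio; BALF protein, total cells and neutrophils counted; n = 5 mice per group, mean ± SEM.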

[3] = AUC (0 to t) in rat at 1 mg/kg, iv; format: ADME, organism-based; set-up: dose 1 mg/kg, route iv; conditions: in vivo
Summary of the method: (§3)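 Rats dosed intravenously at 1 mg/kg or orally at 10 mg/kg; plasma pharmacokinetic parameters AUC(0-t), Tmax, T1/2, Cmax and oral bioavailability F derived from the two routes.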

[4] = test system: Mus musculus; experiment: Protection against LPS-induced sepsis in C57/BL6 mouse model assessed as reduction of obvious white pulp in spleen at 20 mg/kg, po preincubated with compound followed by LPS stimulation for 1 hr by H and E staining based analysis; format: functional, organism-based
Summary of the method: (§4)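 Mice given 20 mg/kg orally, then intraperitoneal LPS 20 mg/kg 1 h later; n = 12 per group. Kidney, liver, heart and spleen weighed; spleen sections H&E-stained for histology.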

[5] = test system: Mus musculus; experiment: Protection against LPS-induced sepsis in C57/BL6 mouse model assessed as improvement in survival rate at 20 mg/kg, po preincubated with compound followed by LPS stimulation for 1 hr and measured every 12 hrs by 6 days; format: functional, organism-based; conditions: time 6.0 day
Summary of the method: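 Sepsis model in C57BL/6 mice, n = 12 per group: oral 20 mg/kg, then intraperitoneal LPS 20 mg/kg 1 h later; saline control. Survival checked every 12 h and body weight every 24 h for 6 days.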

[6] = test system: Mus musculus; experiment: Antiinflammatory activity in LPS-induced C57/BL6 mouse acute lung injury model assessed as decrease in TNF-alpha level in BALF at 20 mg/kg via oral gavage preincubated for 30 mins followed by LPS stimulation for 6 hrs by ELISA; conditions: time 6.5 hrs
[7] = Half life in rat at 10 mg/kg, po; format: ADME, organism-based; conditions: in vivo; summary of the method: as §3
[8] = test system: THP-1; experiment: Antiinflammatory activity in LPS-induced human THP-1 cells assessed as inhibition of LPS-induced IL-6 release preincubated for 30 mins followed by LPS stimulation for 24 hrs by ELISA method; format: functional, cell-based
Summary of the method: (§5)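 THP-1 or LX-2 cells in DMEM with 10% FBS, 37 °C, 5% CO2. Pretreated 30 min at 10, 5, 2.5 or 1.25 μM, then LPS 0.5 μg/mL for 24 h. IL-6 and TNF-α in medium measured by ELISA, normalized to lysate total protein; mean ± SEM of 3 independent experiments.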

[9] = test system: Mus musculus; experiment: Protection against LPS-induced sepsis in C57/BL6 mouse model assessed as reduction in spleen enlargement at 20 mg/kg, po preincubated with compound followed by LPS stimulation for 1 hr; format: functional, organism-based; summary of the method: as §4
[10] = test system: J774.A1; experiment: Inhibition of NF-kappaB pathway in LPS-induced mouse J774.A1 cells assessed as inhibition of IkappaB-alpha degradation preincubated with compound for 2 hrs followed by LPS-stimulation and measured after 30 mins by Western blot analysis; format: cell-based; conditions: dose 5-10 µM, time 2.5 hrs
Summary of the method: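 J774A.1 cells preincubated with 10 or 5 μM or DMSO for 2 h, then LPS 0.5 μg/mL for 30 min. RIPA lysates run on 12.5% SDS-PAGE, transferred to PVDF, blocked with 5% milk; probed for IκB-α and p-p65, with GAPDH and p65 as loading controls; ECL detection; densitometry.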

[11] = test system: Mus musculus; experiment: Protection against LPS-induced C57/BL6 mouse acute lung injury model assessed as reduction in number of total cells in BALF at 20 mg/kg via oral gavage preincubated for 30 mins followed by LPS stimulation for 6 hrs; format: functional, organism-based; conditions: time 6.5 hrs; summary of the method: as §2
[12] = test system: Mus musculus; experiment: Protection against LPS-induced sepsis in C57/BL6 mouse model assessed as reduction in periarterial lymphatic sheath thickening at 20 mg/kg, po preincubated with compound followed by LPS stimulation for 1 hr by H and E staining based analysis; format: functional, organism-based; summary of the method: as §4
[13] = test system: Mus musculus; experiment: Antiinflammatory activity in LPS-induced C57/BL6 mouse acute lung injury model assessed as decrease in IL-6 level in serum at 20 mg/kg via oral gavage preincubated for 30 mins followed by LPS stimulation for 6 hrs by ELISA; conditions: time 6.5 hrs
[14] = test system: THP-1; experiment: Antiinflammatory activity in LPS-induced human THP-1 cells assessed as inhibition of LPS-induced IL-1 beta transcription preincubated for 0.5 hrs followed by LPS stimulation for 6 hrs by RT-qPCR method; format: functional, cell-based; conditions: dose 5-10 µM, time 6.5 hrs; summary of the method: as §1
[15] = test system: LX-2; experiment: Antiinflammatory activity in LPS-induced human LX2 cells assessed as inhibition of LPS-induced TNF-alpha release preincubated for 30 mins followed by LPS stimulation for 24 hrs by ELISA method; format: functional, cell-based; summary of the method: as §5
[16] = test system: J774.A1; experiment: Antiinflammatory activity in LPS-induced mouse J774.A1 cells assessed as inhibition of LPS-induced IL-6 transcription preincubated for 0.5 hrs followed by LPS stimulation for 6 hrs by RT-qPCR method; format: functional, cell-based; conditions: dose 5-10 µM, time 6.5 hrs; summary of the method: as §1
[17] = test system: THP-1; experiment: Antiinflammatory activity in LPS-induced human THP-1 cells assessed as inhibition of LPS-induced IL-6 transcription preincubated for 0.5 hrs followed by LPS stimulation for 6 hrs by RT-qPCR method; format: functional, cell-based; conditions: dose 5-10 µM, time 6.5 hrs; summary of the method: as §1
[18] = test system: Mus musculus; experiment: Protection against LPS-induced C57/BL6 mouse acute lung injury model assessed as improvement in alveolar wall thickening at 20 mg/kg via oral gavage preincubated for 30 mins followed by LPS stimulation for 6 hrs; format: functional, organism-based; conditions: time 6.5 hrs; summary of the method: as §2
[19] = test system: Mus musculus; experiment: Protection against LPS-induced sepsis in C57/BL6 mouse model assessed as reduction in demarcation between white and red pulp at 20 mg/kg, po preincubated with compound followed by LPS stimulation for 1 hr by H and E staining based analysis; format: functional, organism-based; summary of the method: as §4
[20] = Cmax in rat at 1 mg/kg, iv; format: ADME, organism-based; set-up: dose 1 mg/kg, route iv; conditions: in vivo; summary of the method: as §3
[21] = test system: Mus musculus; experiment: Antiinflammatory activity in LPS-induced C57/BL6 mouse acute lung injury model assessed as decrease in TNF-alpha level in serum at 20 mg/kg via oral gavage preincubated for 30 mins followed by LPS stimulation for 6 hrs by ELISA; conditions: time 6.5 hrs
[22] = test system: Mus musculus; experiment: Protection against LPS-induced C57/BL6 mouse acute lung injury model assessed as reduction in lung wet/dry ratio at 20 mg/kg via oral gavage preincubated for 30 mins followed by LPS stimulation for 6 hrs; format: functional, organism-based; conditions: time 6.5 hrs; summary of the method: as §2
[23] = Tmax in rat at 10 mg/kg, po; format: ADME, organism-based; conditions: in vivo; summary of the method: as §3

AUC(0-t) [3]: 6320 ng·h/mL | half-life [7]: 11.8 h | IC50 [8]: 1330 nM | IC50 [15]: 2910 nM | Cmax [20]: 1360 ng/mL | Tmax [23]: 5 h
SMILES: COc1cc2nccc(Oc3ccc(NC(=O)c4cn(-c5ccccc5)c5ccccc5c4=O)cc3)c2cc1OC
inhibition [1]: Dose-Dependent Effect | Activity [2]: Active | Activity [4]: Active | Activity [5]: Active | Activity [6]: Active | Activity [9]: Active | inhibition [10]: Dose-Dependent Effect | Activity [11]: Active | Activity [12]: Active | Activity [13]: Active | inhibition [14]: Dose-Dependent Effect | inhibition [16]: Dose-Dependent Effect | inhibition [17]: Dose-Dependent Effect | Activity [18]: Active | Activity [19]: Active | Activity [21]: Active | Activity [22]: Active
